One assay deals with HT-29. As to the kind of experiment: Cytotoxicity against human HT-29 cells. It is filed as functional, cell-based. The gist of the method:
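HT-29 human colon cancer cells treated with serial dilutions of test samples. IC50 derived by nonlinear regression. Measured in triplicate in two independent experiments. Paclitaxel served as positive control.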

For the next assay, the system named is P388. In words: Cytotoxicity against mouse P388 cells. It is filed as functional, cell-based.
Assay [1] concerns the target T1, Solute carrier family 2, facilitated glucose transporter member 1 (Homo sapiens) (UniProt P11166).
T1 sequence (whole entry): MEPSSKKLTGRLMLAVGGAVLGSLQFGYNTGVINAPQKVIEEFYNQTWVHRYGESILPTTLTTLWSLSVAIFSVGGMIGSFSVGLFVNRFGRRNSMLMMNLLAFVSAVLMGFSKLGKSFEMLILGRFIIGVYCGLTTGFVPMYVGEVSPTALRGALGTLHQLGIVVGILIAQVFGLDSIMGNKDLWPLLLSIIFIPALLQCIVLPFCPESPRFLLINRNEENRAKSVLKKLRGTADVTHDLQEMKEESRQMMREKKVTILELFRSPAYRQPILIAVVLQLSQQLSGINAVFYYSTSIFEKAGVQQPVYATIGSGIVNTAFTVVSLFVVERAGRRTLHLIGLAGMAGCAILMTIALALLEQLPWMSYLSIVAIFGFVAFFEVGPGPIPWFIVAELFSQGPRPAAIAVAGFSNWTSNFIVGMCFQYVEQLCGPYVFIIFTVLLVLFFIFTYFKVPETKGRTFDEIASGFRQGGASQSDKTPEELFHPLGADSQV
As to the kind of experiment: Inhibition of GLUT-1 in human H1299 cells assessed as 2-deoxy-D-[3H]glucose uptake at 30 uM incubated for 15 mins prior to 2-deoxy-D-[3H]glucose challenge measured after 10 mins by liquid scintillation counting analysis (reference value: 100%). Format: cell-based. More on the design: scale not given: the % may be the effect or the level left. In outline: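 Before dosing, H1299 human lung cancer cells were washed and held in serum-free DMEM for 2 h at 37 °C in 10% CO2, then in KRP buffer for 30 min at 37 °C. Compound was added at 30 μM final and incubated 15 min at 37 °C. Uptake was started with 37 MBq/L 2-deoxy-3H glucose plus 1 mM glucose (final) and stopped after 10 min by three cold PBS washes. Cells were NaOH-lysed and lysate radioactivity read by scintillation counting. Vehicle served as negative control and WZB117 (30 μM) as positive control. n = 3.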

Where only a bound is given, the exact number is not on record here.

In the assay on HT-29, `O=C(/C=C/c1ccc(O)cc1)OCCCCCCCCCCCCCCCCOC(=O)/C=C/c1ccc(O)cc1` gave an IC50 of over 10 µM.

Consider `O=C(O)C[C@H]1CC=CC(=O)/C1=C(O)/C=C/c1ccccc1`, for which the 50% inhibitory concentration (IC50) with HT-29 was over 10 mg/L.

Regarding `O=C1C[C@@H]2/C(=C(O)\C=C\c3ccccc3)C(=O)C=C[C@@H]2O1` [CRYPTOCARYONE], the half-inhibitory concentration (IC50) in the assay on P388 was found to be 0.04 µM; with HT-29, 0.32 µM. Further, in assay [1], the Activity came out at 58.7%.

In the case of `O=C1C[C@@H]2C3=C(C=C[C@@H]2O1)O[C@@H](c1ccccc1)CC3=O` [CRYPTOCARYANONE A], the 50% inhibitory concentration (IC50) in the assay with HT-29 amounted to 10.9 µM.

`O=C1CCC[C@@H]2C[C@H](C[C@](O)(CCc3ccccc3)O2)c2c(cc(O)c(C(=O)/C=C/c3ccccc3)c2O)O1` yielded a concentration for half-maximal inhibition (IC50) in the assay on HT-29 of over 10 µM.

In the assay on HT-29, `CC(=O)O[C@H]1C(=O)[C@@]2(C)[C@H]([C@H](OC(=O)c3ccccc3)[C@]3(O)C[C@H](OC(=O)[C@H](O)[C@@H](NC(=O)c4ccccc4)c4ccccc4)C(C)=C1C3(C)C)[C@]1(OC(C)=O)CO[C@@H]1C[C@@H]2O` [PACLITAXEL] showed an IC50 of over 10 µM.

On to `O=C1C[C@@H]2C3=C(O[C@H](c4ccccc4)CC3=O)[C@@H]3[C@H]([C@@H]2O1)[C@H]1C[C@@H]2OC(=O)C[C@@H]2[C@@]3(C(=O)/C=C/c2ccccc2)C1=O`, for which the half-maximal inhibitory concentration (IC50) with HT-29 is over 10 µM.

In the assay with HT-29, `O=C1C[C@@H]2C3=C(O[C@H](c4ccccc4)CC3=O)[C@@H]3[C@@H]([C@@H]4C=C5O[C@H](c6ccccc6)CC(=O)[C@@]53[C@H]3CC(=O)O[C@@H]43)[C@@H]2O1` had a 50% inhibitory concentration (IC50) of over 10 µM.

On to `O=C(Oc1cccc(F)c1OC(=O)c1cccc(O)c1)c1cccc(O)c1`, for which the Activity in assay [1] was 15.7%.

What is called IC50 is the point on the concentration scale where inhibition reaches its midpoint.

Source of the values: ChEMBL document CHEMBL3124898, “Constituents of an extract of Cryptocarya rubra housed in a repository with cytotoxic and glucose transport inhibitory effects” (J Nat Prod, 2014).
